Experimental data published in paper PMC5292677 (Leukemia, 2016).

System: patients with myelofibrosis
Assay: Phase I safety: drug-related adverse events, DLTs, tolerability
Format: in vivo, human
Method in brief: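 Design was 3+3 dose escalation of oral test compound QD (75–400 mg) or BID (100–400 mg) in 28-day cycles. AEs were graded by CTCAE v4.0 with causality, alongside labs, ECGs, vital signs and physical exams. A DLT was grade 4 cytopenia, other grade 3/4 hematologic toxicity, or grade 3/4 non-hematologic toxicity, excluding manageable GI events. The population was all patients dosed ≥1 time.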

## C[C@H](Nc1cc(-c2cnn(C)c2)cc(Nc2cnccn2)n1)c1ccc(F)cc1 [NS-018]
75 mg QD (n=3)
  Drug-related anemia, all grades: 0 n (%)
  Drug-related diarrhea, all grade: 0 n (%)
  Drug-related dizziness, all grade: 0 n (%)
  Drug-related esophageal reflux, all grade: 0 n (%)
  Drug-related headache, all grade: 0 n (%)
  Drug-related nausea, all grade: 0 n (%)
  Drug-related paresthesia, all grade: 0 n (%)
  Drug-related thrombocytopenia, Grade 1/2: 0 n (%)
  Drug-related thrombocytopenia, Grade 3: 0 n (%)
  Drug-related thrombocytopenia, Grade 4: 1 (33) n (%)
  Drug-related thrombocytopenia, all grades: 1 (33) n (%)
  Drug-related vomiting, all grade: 0 n (%)
  Drug-related weight increased, all grade: 0 n (%)
100 mg BID (n=5)
  Drug-related anemia, all grades: 0 n (%)
  Drug-related diarrhea, all grade: 0 n (%)
  Drug-related dizziness, all grade: 0 n (%)
  Drug-related esophageal reflux, all grade: 0 n (%)
  Drug-related headache, all grade: 0 n (%)
  Drug-related nausea, all grade: 0 n (%)
  Drug-related paresthesia, all grade: 0 n (%)
  Drug-related thrombocytopenia, Grade 1/2: 0 n (%)
  Drug-related thrombocytopenia, Grade 3: 1 (20) n (%)
  Drug-related thrombocytopenia, Grade 4: 0 n (%)
  Drug-related thrombocytopenia, all grades: 1 (20) n (%)
  Drug-related vomiting, all grade: 0 n (%)
  Drug-related weight increased, all grade: 0 n (%)
125 mg QD (n=4)
  Drug-related anemia, all grades: 0 n (%)
  Drug-related diarrhea, all grade: 0 n (%)
  Drug-related dizziness, all grade: 0 n (%)
  Drug-related esophageal reflux, all grade: 0 n (%)
  Drug-related headache, all grade: 0 n (%)
  Drug-related nausea, all grade: 0 n (%)
  Drug-related paresthesia, all grade: 0 n (%)
  Drug-related thrombocytopenia, all grades: 0 n (%)
  Drug-related vomiting, all grade: 0 n (%)
  Drug-related weight increased, all grade: 0 n (%)
200 mg BID (n=12)
  Drug-related anemia, all grades: 0 n (%)
  Drug-related diarrhea, all grade: 2 (17) n (%)
  Drug-related diarrhea, grade 3 or 4: 0 n (%)
  Drug-related dizziness, all grade: 1 (8) n (%)
  Drug-related dizziness, grade 3 or 4: 0 n (%)
  Drug-related esophageal reflux, all grade: 0 n (%)
  Drug-related headache, all grade: 0 n (%)
  Drug-related nausea, all grade: 1 (8) n (%)
  Drug-related nausea, grade 3 or 4: 0 n (%)
  Drug-related paresthesia, all grade: 0 n (%)
  Drug-related thrombocytopenia, Grade 1/2: 1 (8) n (%)
  Drug-related thrombocytopenia, all grades: 1 (8) n (%)
  Drug-related vomiting, all grade: 0 n (%)
  Drug-related weight increased, all grade: 0 n (%)
200 mg QD (n=9)
  Drug-related anemia, Grade 1/2: 1 (11) n (%)
  Drug-related anemia, all grades: 1 (11) n (%)
  Drug-related diarrhea, all grade: 2 (22) n (%)
  Drug-related diarrhea, grade 3 or 4: 0 n (%)
  Drug-related dizziness, all grade: 0 n (%)
  Drug-related esophageal reflux, all grade: 0 n (%)
  Drug-related headache, all grade: 0 n (%)
  Drug-related nausea, all grade: 1 (11) n (%)
  Drug-related nausea, grade 3 or 4: 0 n (%)
  Drug-related paresthesia, all grade: 0 n (%)
  Drug-related thrombocytopenia, all grades: 0 n (%)
  Drug-related vomiting, all grade: 2 (22) n (%)
  Drug-related vomiting, grade 3 or 4: 0 n (%)
  Drug-related weight increased, all grade: 2 (22) n (%)
  Drug-related weight increased, grade 3 or 4: 0 n (%)
250 mg BID (n=8)
  Drug-related anemia, Grade 1/2: 1 (13) n (%)
  Drug-related anemia, Grade 3: 0 n (%)
  Drug-related anemia, Grade 4: 0 n (%)
  Drug-related anemia, all grades: 1 (13) n (%)
  Drug-related diarrhea, all grade: 0 n (%)
  Drug-related dizziness, all grade: 1 (13)/1 (13) n (%)
  Drug-related dizziness, grade 3 or 4: 1 (13)/1 (13) n (%)
  Drug-related esophageal reflux, all grade: 1 (13) n (%)
  Drug-related esophageal reflux, grade 3 or 4: 0 n (%)
  Drug-related headache, all grade: 0 n (%)
  Drug-related nausea, all grade: 2 (25) n (%)
  Drug-related nausea, grade 3 or 4: 1 (13) n (%)
  Drug-related paresthesia, all grade: 0 n (%)
  Drug-related thrombocytopenia, Grade 1/2: 2 (25) n (%)
  Drug-related thrombocytopenia, Grade 3: 0 n (%)
  Drug-related thrombocytopenia, Grade 4: 1 (13) n (%)
  Drug-related thrombocytopenia, all grades: 3 (38) n (%)
  Drug-related vomiting, all grade: 0 n (%)
  Drug-related weight increased, all grade: 0 n (%)
250 mg BID cohort
  DLT: grade 3 QT prolongation: 1 patient
300 mg BID
  Patients who discontinued owing to AEs (beyond DLT): 3 patients
  Rate of discontinuations owing to AEs: 38%
300 mg BID (n=12)
  Drug-related anemia, Grade 1/2: 1 (8) n (%)
  Drug-related anemia, Grade 3: 2 (17) n (%)
  Drug-related anemia, Grade 4: 0 n (%)
  Drug-related anemia, all grades: 3 (25) n (%)
  Drug-related diarrhea, all grade: 1 (8) n (%)
  Drug-related diarrhea, grade 3 or 4: 0 n (%)
  Drug-related dizziness, all grade: 3 (25) n (%)
  Drug-related dizziness, grade 3 or 4: 0 n (%)
  Drug-related esophageal reflux, all grade: 1 (8) n (%)
  Drug-related esophageal reflux, grade 3 or 4: 0 n (%)
  Drug-related headache, all grade: 0 n (%)
  Drug-related nausea, all grade: 4 (33) n (%)
  Drug-related nausea, grade 3 or 4: 0 n (%)
  Drug-related paresthesia, all grade: 2 (17) n (%)
  Drug-related paresthesia, grade 3 or 4: 1 (8) n (%)
  Drug-related thrombocytopenia, Grade 1/2: 3 (25) n (%)
  Drug-related thrombocytopenia, Grade 3: 1 (8) n (%)
  Drug-related thrombocytopenia, Grade 4: 0 n (%)
  Drug-related thrombocytopenia, all grades: 4 (33) n (%)
  Drug-related vomiting, all grade: 0 n (%)
  Drug-related weight increased, all grade: 1 (8) n (%)
  Drug-related weight increased, grade 3 or 4: 0 n (%)
